# High-throughput results: PubChem, Johns Hopkins Ion Channel Center
# Sampled rows, rich in hits. Any-hit rate of the full collection: about 3.7%.
# KCNQ1 act – potentiators or activators of human KCNQ1 potassium channel | P51787 | CHO-K1 KCNQ1, thallium flux FluxOR fluorescence; hits give high values | B-score at 10 µM | hit rate 0.35% among 310,000 | AID 2648;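 active means fluorescence ratio B-score, a plate-corrected score, at least three library SD, with initial intensity B-score within 5 SD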
#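 Schedule – 37 °C overnight plating, 90-min dark dye load, 20-min compound pretreatment · System – stable KCNQ1 CHO-K1 line · Probe or stimulus – thallium- and potassium-containing depolarizing buffer · Measured by – kinetic FluxOR fluorescence, 10 s baseline plus 110 s post-stimulus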
# KCNK3 block – human KCNK3 channel inhibition, primary screen | CHO-KCNK3 thallium flux, FluxOR fluorescence; hits give low values | B-score at 10 µM | hit rate 0.84% among 340,000;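 active means B-score under library mean minus 4 SD, starting fluorescence ratio at most library mean plus 5 SD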;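 further: more negative B-score means stronger inhibition of thallium flux through KCNK3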
# Kir21 block – Kir2.1 (mouse) channel inhibition. AID 1672. HEK293-Kir2.1, FluxOR thallium flux fluorescence; hits give low values. hit rate 0.85% among 310,000. P35561. B-score at 10 µM;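 active means fluorescence ratio B-score at or below minus 3 SD of library scores, with starting-brightness B-score within 2 SD, cut at about -4.2 in these data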;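 further: channel flux triggered by added potassium and thallium sulfate stimulus; B-score of peak minus minimum fluorescence over baseline after thallium stimulus; more negative B-score means stronger Kir2.1 block with less thallium influx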
# KCNQ1 block – blocks the human KCNQ1 potassium channel. P51787. CHO-K1 KCNQ1, FluxOR thallium flux fluorescence; hits give high values. B-score at 10 µM. hit rate 1.3% among 310,000;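 active means compounds whose thallium flux B-score, printed positive for inhibition, exceeds three library SD while starting fluorescence stays within three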;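 further: channel opened by potassium depolarization with thallium stimulus after 20 min compound exposure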
# KCNK9 inh – human KCNK9 channel inhibition. HEK293 KCNK9, FluxOR thallium flux fluorescence; hits give low values. B-score at 10 µM. hit rate 1.2% among 310,000. Q9NPC2;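 active means ratio B-score over 3 SD below the library mean, with starting fluorescence within 5 SD of its mean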;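 further: negative B-score means less thallium flux so channel inhibition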
# hERG protect – shields human hERG channel from block by proarrhythmic agents; CHO-hERG, FluxOR thallium flux, dofetilide IC70 present; activation (rescue from dofetilide block), less the hit threshold, % at 10 µM; hit rate 0.51% among 310,000;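 active means activation above the mean of controls blocked by dofetilide plus 5 SD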;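 further: thallium influx through hERG after potassium depolarization seen as dye fluorescence rise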
# Target sequence (Q12809 whole entry, looked up): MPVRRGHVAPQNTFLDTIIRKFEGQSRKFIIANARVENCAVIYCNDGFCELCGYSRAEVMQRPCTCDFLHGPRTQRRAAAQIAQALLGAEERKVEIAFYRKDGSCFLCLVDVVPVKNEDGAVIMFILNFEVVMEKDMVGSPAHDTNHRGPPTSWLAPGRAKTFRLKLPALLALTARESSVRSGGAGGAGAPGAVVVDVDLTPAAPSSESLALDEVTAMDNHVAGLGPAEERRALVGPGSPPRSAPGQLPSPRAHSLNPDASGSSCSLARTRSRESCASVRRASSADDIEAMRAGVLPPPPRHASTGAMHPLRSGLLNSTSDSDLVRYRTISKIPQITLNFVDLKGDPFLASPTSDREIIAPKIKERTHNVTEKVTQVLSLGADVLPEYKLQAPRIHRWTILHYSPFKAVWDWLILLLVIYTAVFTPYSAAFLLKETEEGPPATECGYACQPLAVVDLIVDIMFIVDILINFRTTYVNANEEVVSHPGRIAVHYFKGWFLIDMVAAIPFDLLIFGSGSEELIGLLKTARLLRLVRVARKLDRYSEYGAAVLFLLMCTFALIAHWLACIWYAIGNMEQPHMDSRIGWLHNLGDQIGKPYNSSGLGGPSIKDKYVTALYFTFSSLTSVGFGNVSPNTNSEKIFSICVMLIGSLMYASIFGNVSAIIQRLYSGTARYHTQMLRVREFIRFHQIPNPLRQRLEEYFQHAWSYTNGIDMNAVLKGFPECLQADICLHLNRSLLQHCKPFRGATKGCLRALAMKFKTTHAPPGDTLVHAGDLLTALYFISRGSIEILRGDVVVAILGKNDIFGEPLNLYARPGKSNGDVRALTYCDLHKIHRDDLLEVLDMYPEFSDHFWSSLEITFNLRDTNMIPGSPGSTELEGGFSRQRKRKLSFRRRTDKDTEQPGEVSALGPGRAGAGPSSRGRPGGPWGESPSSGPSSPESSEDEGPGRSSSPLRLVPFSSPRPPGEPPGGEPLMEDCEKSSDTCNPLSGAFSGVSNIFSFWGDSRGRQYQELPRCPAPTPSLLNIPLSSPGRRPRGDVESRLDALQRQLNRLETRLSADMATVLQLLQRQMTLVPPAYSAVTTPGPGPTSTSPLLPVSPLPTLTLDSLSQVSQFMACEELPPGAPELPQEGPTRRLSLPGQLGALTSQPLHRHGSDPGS
# * = called active by the depositor; i = inactive; . = no result given.
SMILES,KCNQ1 act,KCNK3 block,Kir21 block,KCNQ1 block,KCNK9 inh,hERG protect
Cc1ccccc1OCC(O)CNC1CCC(NCC(O)COc2ccccc2C)CC1 (configuration not stated),i,i,-5.5*,i,i,-2.5
COC(=O)NC(=S)Nc1ccc(Oc2ccc(Cl)cc2Cl)c(Cl)c1,16*,i,-0.09,i,i,-3.0
O=C(N/N=C\c1cccc(F)c1)c1ccc(Cn2cc(Br)c([N+](=O)[O-])n2)o1,i,i,0.48,i,i,-7.5
CCn1c2c(c(=N)c3c1CCC3)CCCC2,i,i,-1.04,i,i,-3.5
Oc1c(/C=N/c2ccccn2)sc2ccccc12,11*,i,-0.04,i,i,-9.1
Cc1[nH]n(-c2ccc([N+](=O)[O-])cc2)c(=O)c1C=NCC1CCCO1 (configuration not stated),i,i,0.21,i,i,-1.1
Cc1ccc(OCC(O)CN2CCc3ccccc3C2)c(C)c1 (configuration not stated),i,i,-7.86*,i,i,-7.6
CCOc1ccc(Cl)cc1CNCCCSc1nc(C)cc(C)n1,i,i,-6.59*,i,i,-7.4
CC(C)Cc1nnc(NC(=O)c2ccc3c(c2)OCCO3)s1,.,i,.,.,.,.
Oc1c(Br)cc(Br)cc1/C=N/n1c(-c2ccccc2)n[nH]c1=S,12*,i,0.41,i,i,-18.2
O=C(O)c1ccc(N2CCc3ccccc32)c([N+](=O)[O-])c1,i,i,1.86,i,i,-3.9
O=C(c1ccc(-c2ccccc2Cl)o1)N1CCC1,.,i,.,.,.,.
O=C(/C=C/c1ccncc1)c1cc(Cl)ccc1O,i,i,0.27,i,i,-10.3
CCOc1ccccc1NC(=O)CSc1nnc(-c2ccco2)n1Cc1ccco1,i,i,-3.99,i,i,-3.7
Cc1ccc(C)c(-n2c(-c3ccc(Br)cc3)csc2=NC(=O)c2ccccc2F)c1,i,i,-0.31,i,-7.74*,-4.6
C=C(C)CSc1cc(C)c(C#N)c2nc3ccccc3n12,i,i,-0.89,6*,i,-25.5
CCSc1cc(N2CC(C)OC(C)C2)nc(-c2ccccc2Cl)n1 (configuration not stated),i,-9.13*,0.34,i,i,0.9
CC(NC(=O)NC1CCCCC1)c1ccc2c(c1)OCO2 (configuration not stated),i,i,0.17,i,i,10.6*
CCOc1ccc2[nH]c(=O)c(CN(Cc3cccs3)C(CC)c3nnnn3C(C)(C)CC)cc2c1 (configuration not stated),i,i,-0.23,i,i,-9.7
S=C1NC2=C(CCC/C2=C\c2ccccc2)C(c2ccccc2)N1 (configuration not stated),i,i,-0.23,i,i,-2.9
CC(C)(C)NS(=O)(=O)c1ccc(/C=C/C(=O)O)cc1,i,i,-0.1,i,i,-10.6
CN(C(=S)NC(=O)c1ccccc1Br)C1CCCCC1,13*,i,0.87,i,i,2.0
CN(C)CCCN(C(=O)CCc1ccccc1)c1nc2c(F)cccc2s1,i,i,-2.05,i,i,-12.9
Cc1ccc(-n2cc(CNCCCn3ccnc3C)c(-c3ccc(F)cc3)n2)cc1,i,i,-7.93*,i,i,-15.4
C=CCN1C=CC(=C/C=C(/C#N)C(=O)OCC)C=C1,i,i,-9.34,11*,i,-22.6
SMILES,KCNQ1 act,KCNK3 block,Kir21 block,KCNQ1 block,KCNK9 inh,hERG protect
Cc1onc(NC(=O)CSCC(=O)O)c1Br,i,i,-2.35,i,i,-4.3
CC(=O)N1CCN(c2ccc(Oc3ccc([N+](=O)[O-])c(C(F)(F)F)c3)cc2)CC1,i,i,-1.2,11*,i,-11.9
Cc1sc(NC(=O)CCl)c(C(=O)c2ccccc2)c1C,i,i,2.28,i,i,-5.4
O=C(NC(=S)NNC(=O)[C@H]1C[C@@H]1c1ccccc1)c1ccc(F)cc1,i,i,0.01,6*,i,-23.4
Oc1ccc(C=NN=C2c3ccccc3-c3ccccc32)c(O)c1,.,-8.78*,.,.,.,.
CC(C)Cn1c(-c2cccs2)nc2ccccc21,i,i,-4.54*,i,i,-5.2
COc1cc(/C=N/N2C(=O)CSC2=S)ccc1O,i,i,-0.19,i,i,-12.3
CCCOc1ccc(-c2c(C(=O)N/N=C/c3ccccc3OCC)nnn2-c2nonc2N)cc1,i,i,0.19,i,i,37.4*
S=c1[nH]nc(COc2ccccc2)n1/N=C/c1ccc(Cl)cc1,i,i,-0.92,i,i,-2.0
CC(C)C(CCNC1CCN(C)CC1)c1ccc(Cl)cc1 (configuration not stated),i,i,-1.41,i,i,-5.8
CCC(C(=O)NCc1ccco1)n1nc(C)c2c(C)n(-c3ccccc3)nc2c1=O (configuration not stated),i,i,0.27,i,i,-4.1
COc1ccc(-c2c[n+](CC(=O)OC3CC(C)CCC3C(C)C)c3n2CCC3)cc1 (configuration not stated),i,i,-5.22*,i,i,-20.4
C=CCSc1nnc(NC(=O)Cn2cnc3c2c(=O)n(C)c(=O)n3C)s1,i,i,-0.99,i,i,10.1*
CC(C)(C)c1ccc(NC(=O)C(=O)C2C(=O)Nc3ccccc32)cc1 (configuration not stated),i,i,1.67,i,i,5.7*
O=C(c1ccoc1)N1CCC2(CC1)Oc1ccc(Cl)cc1C(=O)C21CC(c2ccc(Cl)cc2)=NO1 (configuration not stated),i,i,-0.73,6*,i,-12.2
O=C(CCC1CCCCC1)NCCN1C2=NC[C@H](Cc3ccccc3)N2C[C@H]1Cc1ccc(O)cc1,i,i,-3.4,i,i,-12.2
Cc1ccc(CNC(=O)c2cn(C)c(=O)c3c2c2ccccc2n3C)o1,i,i,0.03,i,i,-9.0
Oc1c(Br)cc(/C=N/n2c(-c3ccccc3)n[nH]c2=S)c(Br)c1O,i,.,0.34,i,i,-10.0
O=C(CSc1ncnc2c1cnn2-c1cccc(Cl)c1)NCC1CCCO1 (configuration not stated),i,i,-0.95,i,i,-4.8
COc1cccc(C(=O)NCCSCc2c(F)cccc2Cl)c1,i,i,1.55,i,i,-8.5
